How the values were obtained:
[1] = Cmax in the CSF of male wistar rats; assay type: ADME, organism-based, Cerebrospinal fluid; conditions: rat
How it was run: (§1)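 Male Wistar rats with jugular vein cannula, free access to food and water, given 30 mg/kg by oral gavage in 30% w/v β-cyclodextrin. Plasma, whole brain and CSF sampled over a time course (through 6–8 h); one animal per time point.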

[2] = Cmax in the brain of male wistar rats; assay type: ADME, organism-based; conditions: rat; how it was run: as §1
[3] = Cmax in the plasma of male wistar rats; assay type: ADME, organism-based; conditions: rat; how it was run: as §1
[4] = t1/2 in the CSF of male wistar rats; assay type: ADME, organism-based, Cerebrospinal fluid; conditions: rat; how it was run: as §1
[5] = t1/2 in the brain of male wistar rats; assay type: ADME, organism-based; conditions: rat; how it was run: as §1
[6] = t1/2 in the plasma of male wistar rats; assay type: ADME, organism-based; conditions: rat; how it was run: as §1
[7] = tmax in the CSF of male wistar rats; assay type: ADME, organism-based, Cerebrospinal fluid; conditions: rat; how it was run: as §1
[8] = tmax in the brain of male wistar rats; assay type: ADME, organism-based; conditions: rat; how it was run: as §1
[9] = tmax in the plasma of male wistar rats; assay type: ADME, organism-based; conditions: rat; how it was run: as §1
HMCB cell line = assay: Inhibitory activity against calcium mobilization in NPY5 transfected human bowes melanoma cell line.; assay type: functional, cell-based
How it was run: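 Ca2+ mobilization read-out in human Bowes melanoma (HMCB) cells transfected with NPY5.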

[10] = target: T1, Neuropeptide Y receptor type 1 (Homo sapiens, UniProt P25929); assay: Inhibitory activity against Neuropeptide Y receptor type 1
T1 sequence (P25929 whole entry): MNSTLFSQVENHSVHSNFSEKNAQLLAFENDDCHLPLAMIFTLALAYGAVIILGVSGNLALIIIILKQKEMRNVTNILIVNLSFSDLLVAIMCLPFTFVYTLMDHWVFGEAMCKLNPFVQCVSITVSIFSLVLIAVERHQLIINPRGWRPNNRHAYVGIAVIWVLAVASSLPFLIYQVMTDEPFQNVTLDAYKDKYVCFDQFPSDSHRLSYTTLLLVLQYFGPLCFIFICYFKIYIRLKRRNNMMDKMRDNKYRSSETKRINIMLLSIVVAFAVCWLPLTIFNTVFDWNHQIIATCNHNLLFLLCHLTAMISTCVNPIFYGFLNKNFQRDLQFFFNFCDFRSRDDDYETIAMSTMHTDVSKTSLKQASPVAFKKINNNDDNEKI
How it was run: (§2)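 Cloned human chimeric NPY receptors, displacement of [125I]PYY radioligand.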

[11] = target: T2, Neuropeptide Y receptor type 2 (Homo sapiens, UniProt P49146); assay: Inhibitory activity against Neuropeptide Y receptor type 2; how it was run: as §2
T2 sequence (P49146 whole entry): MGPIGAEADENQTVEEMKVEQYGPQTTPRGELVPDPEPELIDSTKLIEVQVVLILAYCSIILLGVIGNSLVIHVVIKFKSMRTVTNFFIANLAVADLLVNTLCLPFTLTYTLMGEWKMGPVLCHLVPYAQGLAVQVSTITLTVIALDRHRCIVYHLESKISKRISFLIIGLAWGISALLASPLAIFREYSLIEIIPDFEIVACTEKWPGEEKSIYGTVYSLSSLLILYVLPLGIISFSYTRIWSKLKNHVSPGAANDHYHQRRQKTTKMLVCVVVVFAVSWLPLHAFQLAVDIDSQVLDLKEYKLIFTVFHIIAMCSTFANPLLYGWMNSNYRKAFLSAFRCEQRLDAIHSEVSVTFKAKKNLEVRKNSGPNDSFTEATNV

[12] = target: T3, Neuropeptide Y receptor type 5 (Homo sapiens, UniProt Q15761); assay: Binding affinity to the human Neuropeptide Y receptor type 5 was determined using [125I]- [PYY] as radioligand
T3 sequence (Q15761 whole entry): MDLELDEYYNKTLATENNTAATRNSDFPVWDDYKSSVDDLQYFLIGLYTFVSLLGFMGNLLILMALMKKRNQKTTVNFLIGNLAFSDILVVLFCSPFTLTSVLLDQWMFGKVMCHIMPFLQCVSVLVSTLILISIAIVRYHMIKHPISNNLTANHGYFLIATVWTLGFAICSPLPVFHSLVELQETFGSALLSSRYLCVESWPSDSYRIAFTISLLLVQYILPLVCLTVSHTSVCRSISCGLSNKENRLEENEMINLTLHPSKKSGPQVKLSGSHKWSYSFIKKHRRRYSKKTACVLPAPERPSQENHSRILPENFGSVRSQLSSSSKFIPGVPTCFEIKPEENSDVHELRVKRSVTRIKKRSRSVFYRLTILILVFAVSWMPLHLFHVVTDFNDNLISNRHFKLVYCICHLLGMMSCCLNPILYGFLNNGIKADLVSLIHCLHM
How it was run: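 Radioligand displacement binding on cloned human chimeric NPY5 receptors, with [125I]PYY as the labelled ligand.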

[13] = target: T4, Neuropeptide Y receptor type 5 (Rattus norvegicus, UniProt Q63634); assay: Binding affinity to the rat Neuropeptide Y receptor type 5 was determined using [125I]- [Leu31,Pro34]PYY as radioligand
T4 sequence (Q63634 whole entry): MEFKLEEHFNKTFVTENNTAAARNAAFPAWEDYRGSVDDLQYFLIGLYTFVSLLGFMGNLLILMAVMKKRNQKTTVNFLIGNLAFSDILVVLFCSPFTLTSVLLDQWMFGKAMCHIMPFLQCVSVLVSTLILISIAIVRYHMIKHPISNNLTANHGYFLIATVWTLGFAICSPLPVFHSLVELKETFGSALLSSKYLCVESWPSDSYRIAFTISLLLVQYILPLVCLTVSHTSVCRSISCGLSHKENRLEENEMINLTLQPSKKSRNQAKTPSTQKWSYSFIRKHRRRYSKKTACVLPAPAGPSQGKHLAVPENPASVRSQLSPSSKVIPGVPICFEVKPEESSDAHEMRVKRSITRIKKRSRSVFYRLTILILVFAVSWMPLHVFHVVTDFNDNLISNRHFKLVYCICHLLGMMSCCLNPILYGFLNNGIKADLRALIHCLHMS
How it was run: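 Whole rat brain membranes; radioligand [125I][Leu31,Pro34]PYY, with 1 μM BIBP3226 present to block NPY-1 receptors.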

- Cmax [1]: 0.213 µM
- Cmax [2]: 8.55 µM
- Cmax [3]: 4.42 µM
- half-life [4]: 96 min
- half-life [5]: 66 min
- half-life [6]: 66 min
- Tmax [7]: 30 min
- Tmax [8]: 30 min
- Tmax [9]: 30 min
- IC50 (HMCB cell line): 0.4 nM
- IC50 [10]: > 1000 nM
- IC50 [11]: > 1000 nM
- Ki [12]: 1.2 nM
- Ki [13]: 1.7 nM
SMILES: CC(C)(C)OCCOc1ccc(-c2nc(-c3cccc(C#N)c3)c[nH]2)cn1
